Laboratory results from article PMC4263960 (Pediatric blood & cancer, 2013).
Where two headings read alike, the source gives them in different places.

Legend:
ALL xenografts = test: PPTP in vivo testing, ALL xenograft panel summary; design: species or system mice
NB-1643 cell line = test: DIMSCAN in vitro cytotoxicity testing, NB-1643; assay type: cell-based
Summary of the method: (§1)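 Test compound incubated with cells of a 24-line pediatric cancer panel for 96 h at 0.1 nM to 1 μM, then assessed by DIMSCAN. Relative IC50 (rIC50) derived per line. Panel comparison value is the panel rIC50 divided by the rIC50 of each cell line.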

RD cell line = test: DIMSCAN in vitro cytotoxicity testing, RD; assay type: cell-based
Summary of the method: as §1

NALM-6 cell line = test: DIMSCAN in vitro cytotoxicity testing, NALM-6; assay type: cell-based
Summary of the method: as §1

EW5 Ewing xenograft = test: PPTP in vivo xenograft testing, EW5; design: species or system mice
CCRF-CEM cell line = test: DIMSCAN in vitro cytotoxicity testing, CCRF-CEM; assay type: cell-based; conditions: for IC50: Homo sapiens, CCRF-CEM, 96 h
Summary of the method: as §1

[1] = tested on: ALL-19 ALL B-precursor xenograft; test: PPTP in vivo xenograft testing, ALL-19; design: species or system mice
[2] = tested on: CHLA-79 neuroblastoma xenograft; test: PPTP in vivo xenograft testing, CHLA-79; design: species or system mice
Rh41 cell line = test: DIMSCAN in vitro cytotoxicity testing, Rh41; assay type: cell-based
Summary of the method: as §1

[3] = tested on: OS-33 osteosarcoma xenograft; test: PPTP in vivo xenograft testing, OS-33; design: species or system mice
[4] = tested on: OS-9 osteosarcoma xenograft; test: PPTP in vivo xenograft testing, OS-9; design: species or system mice
[5] = 1 mg/kg IP Q4Dx3 repeated at Day 21

## C=C1C[C@@H]2CC[C@@]34C[C@H]5O[C@H]6[C@@H](O3)[C@H]3O[C@H](CC[C@@H]3O[C@H]6[C@H]5O4)CC(=O)C[C@@H]3[C@@H](OC)[C@@H](C[C@H](O)CN)O[C@H]3C[C@H]3O[C@@H](CC[C@@H]1O2)C[C@@H](C)C3=C [Eribulin]
ALL xenografts; ALL panel
  xenografts with CR or MCR: All eight
  xenografts with high EFS T/C activity: six of eight
ALL xenografts; evaluable ALL xenografts, 1.5 mg/kg
  xenografts with significant difference in EFS distribution compared to control: 8 of 8
NB-1643 cell line; NB-1643
  Panel rIC50/Line rIC50: 0.57
  Relative in/out%: −97%
  Ymin % (observed): 0.53%
NB-1643 cell line; NB-1643, 96 h, read-out: rIC50
  IC50: 470 pM
RD cell line
  Panel rIC50/Line rIC50: 1.92
  Relative in/out%: −18%
  Ymin % (observed): 4.49%
RD cell line; Homo sapiens, 96 h, read-out: rIC50
  IC50: 140 pM
NALM-6 cell line; Homo sapiens, NALM-6, 96 h, read-out: rIC50
  IC50: 590 pM
NALM-6 cell line; NALM-6
  Panel rIC50/Line rIC50: 0.46
  Relative in/out%: −99%
  Ymin % (observed): 0.03%
EW5 Ewing xenograft; 1 mg/kg IP
  EFS activity: Int (Intermediate activity = criteria (a) and (b) above, but not having a net reduction in median tumor volume for treated animals at the end of the study)
  Response activity: Int (intermediate activity by a score of ≥2 but <6)
  T/C volume activity: High (High activity = T/C ≤0.15)
EW5 Ewing xenograft; [5]
  EFS T/C: 3.3
  Median final RTV (CD45%): >4
  Time to event: 41.3
EW5 Ewing xenograft; 1 mg/kg IP, Day 21 or earlier
  Tumor volume T/C: 0.13
CCRF-CEM cell line; CCRF-CEM (1)
  Panel rIC50/Line rIC50: 0.17
  Relative in/out%: −100%
  Ymin % (observed): 0.01%
CCRF-CEM cell line; CCRF-CEM (2)
  Panel rIC50/Line rIC50: 0.14
  Relative in/out%: −100%
  Ymin % (observed): 0.02%
CCRF-CEM cell line; read-out: rIC50, CCRF-CEM (1) ALL
  IC50: 1620 pM
CCRF-CEM cell line; read-out: rIC50, CCRF-CEM (2) ALL
  IC50: 1880 pM
[1]; 1.5 mg/kg IP
  EFS activity: High (High activity requires: (a) an EFS T/C >2; (b) a significant difference in EFS distributions, and (c) a net reduction in median tumor volume for animals in the treated group at the end of treatment as compared to at treatment initiation)
  Response activity: High (A high level of activity is indicated by a score of 6 or more)
[1]; 1.5 mg/kg IP Q4Dx3 repeated at Day 21
  EFS T/C: >8.4
[1]; CD45%, 1.5 mg/kg IP
  Median final RTV (CD45%): 0.0%
[2]; 1 mg/kg IP
  EFS activity: Low (Low activity = EFS T/C <2)
  Response activity: Int (intermediate activity by a score of ≥2 but <6)
  T/C volume activity: Low (Low activity = T/C >0.45)
[2]; [5]
  EFS T/C: 1.9
  Median final RTV (CD45%): >4
  Time to event: 13.0
[2]; 1 mg/kg IP, Day 21 or earlier
  Tumor volume T/C: 0.71
Rh41 cell line; Homo sapiens, Rh41, 96 h, read-out: rIC50
  IC50: 140 pM
Rh41 cell line; Rh41
  Panel rIC50/Line rIC50: 2.00
  Relative in/out%: −70%
  Ymin % (observed): 6.63%
[3]; 1 mg/kg IP
  EFS activity: High (High activity requires: (a) an EFS T/C >2; (b) a significant difference in EFS distributions, and (c) a net reduction in median tumor volume for animals in the treated group at the end of treatment as compared to at treatment initiation)
  Response activity: High (A high level of activity is indicated by a score of 6 or more)
  T/C volume activity: Int (Intermediate activity = T/C ≤0.45 but >0.15)
[3]; [5]
  EFS T/C: >2.7
  Median final RTV (CD45%): 0.2
[3]; 1 mg/kg IP, Day 21 or earlier
  Tumor volume T/C: 0.24
[4]; 1 mg/kg IP
  EFS activity: Low (Low activity = EFS T/C <2)
  Response activity: Low (low activity by a score of <2)
  T/C volume activity: Low (Low activity = T/C >0.45)
[4]; [5]
  EFS T/C: 1.4
  Median final RTV (CD45%): >4
